organism: Rattus norvegicus; experiment: Inhibition of rat ventricular muscle strip contractility.; type: functional; settings: Muscle tissue
Method in brief: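 Rat right ventricular muscle strips were held in water-jacketed baths of Krebs-Henseleit solution at 30 °C, aerated with O2-CO2 (95:5), at 0.5 g resting tension. Contraction was evoked by electrical stimulation and recorded on a polygraph. IC50 was taken from inhibition of contraction, using three to five experiments.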

Structure (SMILES) | IC50
CC1CCC2(O)C3(C)CC4(O)OC2(C1O)C1(O)C3(O)C(OC(=O)c2ccc[nH]2)C(O)(C(C)C)C41C (centres undefined) | 0.034 µM

organism: Rattus norvegicus; experiment: Potency relative to ryanodine inhibiting rat ventricular muscle strip contractility.; type: functional, Muscle tissue; settings: not given
Method in brief: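 Right ventricular muscle strips from rat suspended in Krebs-Henseleit solution at 30 °C, aerated O2-CO2 95:5; resting tension 0.5 g. Contraction evoked by electrical stimulation was recorded and its inhibition measured. IC50 values are expressed relative to ryanodine; three to five experiments.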

Structure (SMILES) | Potency
C=C1CCC23OB(c4ccsc4)OC45C(OC(=O)c6ccc[nH]6)C(O)(C(C)C)C6(C)C(O)(CC24C)OC3(C1O)C56O (centres undefined) | 52
CC1CCC2(O)C3(C)CC4(O)OC2(C1O)C1(O)C3(O)C(OC(=O)c2ccc[nH]2)C2(OC2(C)C)C41C (stereo in doubt; 25) | 24
C=C1CCC2(O)C3(C)CC4(O)OC25C1OP(=O)(NC)OC51C3(O)C(OC(=O)c2ccc[nH]2)C(O)(C(C)C)C41C (centres undefined) | <3.5
C=C1CCC23OB(O)OC45C(OC(=O)c6ccc[nH]6)C(O)(C(C)C)C6(C)C(O)(CC24C)OC3(C1O)C56O (centres undefined) | 28
CC1CCC2(O)C3(C)CC4(O)OC2(C1O)C1(O)C3(O)C(OC(=O)c2ccc[nH]2)C2(OC2(C)C)C41C (stereo in doubt; 26) | 3.4
C=C1CCC23OB(CC)OC45C(OC(=O)c6ccc[nH]6)C(=C(C)C)C6(C)C(O)(CC24C)OC3(C1O)C65O (centres undefined) | 26
CC1CCC2(O)C3(C)CC4(O)OC2(C1O)C1(O)C3(O)C(OC(=O)c2ccc[nH]2)C(O)(C(C)(C)O)C41C (centres undefined) | 26
C=C1CCC2(O)C3(C)CC4(O)OC2(C1O)C1(O)C3(O)C(OC(=O)c2cccn2C)C(O)(C(C)C)C41C (centres undefined) | 100
CC1CCC2(O)C3(C)CC4(O)OC2(C1O)C1(O)C3(O)C(OC(=O)c2ccc[nH]2)C(O)(C(C)C)C41C (centres undefined) | 100
CC1CCC2(O)C3(OC4(O)CC2(C)C2(NO)C(OC(=O)c5ccc[nH]5)C(O)(C(C)C)C4(C)C23)C1O (centres undefined) | 4.9
CC1CCC2(O)C3(OC4(O)CC2(C)C2(O)C(OC(=O)c5ccc[nH]5)C(O)(C(C)C)C4(C)C23)C1O (centres undefined) | 64
C=C1CCC23OB(C)OC45C(OC(=O)c6ccc[nH]6)C(O)(C(C)C)C6(C)C(O)(CC24C)OC3(C1O)C56O (centres undefined) | 100
CONC12C(OC(=O)c3ccc[nH]3)C(O)(C(C)C)C3(C)C1C14OC3(O)CC2(C)C1(O)CCC(C)C4O (centres undefined) | <1.1

— ChEMBL document CHEMBL1129786, “Ryanodine action at calcium release channels. 1. importance of hydroxyl substituents” (J Med Chem, 1996)
